Calls of active or inactive are those of the source.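 How the source made its calls, unless noted: active means NADPH fluorescence slope more negative than the mean of all samples by about 3 SD, 99.7% confidence; inactive means the rest.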

A short description of experiment [1]: inhibitors of TNFa-induced NFkB p65 translocation, primary screen, imaging, HUVEC, MLSMR starter and 10KST1 sets (AID 438;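 active means inhibition above 20% together with a positive visual image hit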;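 further: compound added about 3h40 before a 20 min TNFalpha stimulation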;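 on inhibition: signal is the nuclear over cytoplasmic p65 intensity ratio per well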). To be noted: HUVEC TNFa-induced p65 nuclear translocation; cell count: measured here: nuclei count (cytotoxicity indicator), at 2.08 µM; inhibition: at 2 µM, stronger effect = higher value, 0% TNFa-plus-vehicle, 100% no-TNFa wells.
The nature of experiment [2]: reduction of polyQ htt aggregates in cells – imaging, exon1htt(103Q)mCFP cells, high-content imaging, primary screen (AID 483;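 active means visual image review flags a hit and inhibition of aggregation exceeds 20%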;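 further: compound exposure lasted 3 days before fixation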;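 on nuclei count: percent of the per-plate median nuclei count of sample wells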). To be noted: exon1htt(103Q)mCFP cell line, aggregate imaging, at 2 µM; inhibition of aggregation: stronger effect = higher value; nuclei count: measured here: cell count, toxicity.
A short description of experiment [3]: endothelial E-selectin expression blockers – imaging, HUVEC, immunofluorescence, MLSMR starter and 10KST1 sets, primary screen (AID 487;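 active means visually confirmed hit in the image check and inhibition above 20%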;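 on inhibition: signal is fraction of cell area covered by stained E-selectin grains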;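 on nuclei count: 100% = median nuclei count of all wells on the same plate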). The conditions noted are these: HUVEC TNFalpha-induced E-selectin immunofluorescence imaging, at 2 µM; inhibition: stronger effect = higher value; nuclei count: measured here: cell number, toxicity.
Experiment [4] concerns the target Voltage-gated potassium channel subunit beta-2 (Rattus norvegicus) (UniProt P62483). The experiment in a line: inhibitors of rat Kvbeta2 reductase activity – biochemical, NADPH fluorescence, primary screen (AID 622;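 active means fluorescence slope higher than the sample average by over 3 SD, cut at about -0.22 in these data, passing the limit was not always enough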;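 further: slope of raw intensity against log time taken from 70 to 1610 s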). The conditions noted are these: recombinant KvBeta, 4-cyanobenzaldehyde reduction, at 10 µM, stronger effect = higher value.
The target is the same in experiment [5]. The experiment in a line: enhancers of rat Kvbeta2 NADPH turnover – biochemical, NADPH fluorescence, primary screen (AID 623).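 Further: fluorescence intensity change per second fitted from 20 to 320 s.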 The conditions noted are these: Recombinant KvBeta, NADPH fluorescence decrease slope, 10 min; at 10 µM; stronger effect = lower value.
In experiment [6] the target is Muscarinic acetylcholine receptor M4 (Homo sapiens) (UniProt P08173). The experiment in a line: M4-linked GIRK flux change, two-sided – cell-based, HEK293 M4/GIRK, thallium flux, BTC-AM, M4 allosteric agonist project, primary screen (AID 625;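 active means fluorescence slope after compound addition differing from the mean of all tested samples at 99.7% confidence, mostly higher but some lower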;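 further: thallium influx through GIRK channels coupled to M4 in HEK293 cells with BTC-AM dye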). The conditions noted are these: at 10 µM, actives lie on both sides. The gist of the method: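 assay system = HEK293 cells with M4 receptor and GIRK channels | medium = pH 7.3 thallium assay buffer | doses = 10 µM final, single point | timing = cells overnight at 37 °C, BTC-AM loading 1 h, reads 2 min total | signal = BTC-AM fluorescence, 1 Hz kinetic reads | read-out = post-addition slope, 15–24 s, of baseline-normalized fluorescence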

A short description of experiment [7]: blockers of RIG-like receptor reporter activation – cell-based, Sendai virus stimulus, luciferase, 10K MLSCN set, TLR/RLR signaling modifier project, primary screen (AID 602276;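 active means inhibition at or above 50% at 10 µM; inactive means inhibition below 50%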;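 further: firefly luciferase from ISG56 promoter only with Renilla not read in this screen; 0% = Sendai virus plus DMSO and 100% = medium plus DMSO without virus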). To be noted: HEK293 RL24 IRF3 luciferase reporter, at 10 µM, stronger effect = higher value. (Reporter assays use an easily measured gene product as a stand-in for the process of interest.)
Experiment [8] in a line: TLR3 IRF3 reporter activation blockers – cell-based, poly I:C stimulus, luciferase, 10K MLSCN set, primary screen (AID 602277;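 active means inhibition of the reporter signal at or above 50%; inactive means inhibition below 50%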). To be noted: HEK293-TLR3 RL24 IRF3 luciferase reporter, at 10 µM, stronger effect = higher value.

Sequence of Muscarinic acetylcholine receptor M4 (Homo sapiens) (P08173 whole entry, looked up): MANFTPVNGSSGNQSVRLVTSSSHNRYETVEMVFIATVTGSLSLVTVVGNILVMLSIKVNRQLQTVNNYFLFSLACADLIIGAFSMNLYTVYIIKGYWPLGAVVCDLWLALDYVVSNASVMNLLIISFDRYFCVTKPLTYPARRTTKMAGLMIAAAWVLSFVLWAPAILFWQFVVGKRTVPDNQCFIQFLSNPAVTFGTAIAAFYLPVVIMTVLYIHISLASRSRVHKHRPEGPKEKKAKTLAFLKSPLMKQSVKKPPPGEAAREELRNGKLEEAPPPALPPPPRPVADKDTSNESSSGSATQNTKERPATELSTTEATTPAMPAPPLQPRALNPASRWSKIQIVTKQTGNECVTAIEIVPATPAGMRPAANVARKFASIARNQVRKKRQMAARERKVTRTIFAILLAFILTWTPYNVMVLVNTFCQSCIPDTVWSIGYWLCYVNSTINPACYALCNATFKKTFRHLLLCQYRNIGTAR
Sequence of Voltage-gated potassium channel subunit beta-2 (Rattus norvegicus) (P62483 whole entry, looked up): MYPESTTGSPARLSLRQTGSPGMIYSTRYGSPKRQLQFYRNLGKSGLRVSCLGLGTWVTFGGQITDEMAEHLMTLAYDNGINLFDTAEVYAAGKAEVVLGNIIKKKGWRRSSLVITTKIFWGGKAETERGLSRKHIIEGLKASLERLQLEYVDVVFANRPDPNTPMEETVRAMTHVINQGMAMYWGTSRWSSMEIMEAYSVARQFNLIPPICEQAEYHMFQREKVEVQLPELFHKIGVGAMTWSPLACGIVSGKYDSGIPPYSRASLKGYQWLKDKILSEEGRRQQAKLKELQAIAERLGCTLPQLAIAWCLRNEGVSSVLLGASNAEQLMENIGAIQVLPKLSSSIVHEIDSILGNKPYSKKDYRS

As a reminder, the inhibition is the relative decrease from the control value, in per cent. Consider `C=CCn1c(SCC(=O)NCC2CCCO2)nnc1C1CCCCC1` (centres undefined), for which, in experiment [1], the cell count was determined as 354. Also, the inhibition was -4.5% (inactive) in experiment [1], -33% (inactive) in experiment [3], 11.2% (inactive) in experiment [7] and 17.5% (inactive) in experiment [8]. In experiment [2], the inhibition of aggregation was -6% (inactive). Also, the nuclei count in experiment [2] stood at 110%; in experiment [3] it was 113%. Also, the values for the fluorescence slope in experiment [4] and in experiment [6] were -0.573 (inactive) and 0.00592 (inactive), respectively. In addition, the NADPH fluorescence slope in experiment [5] is -2.9e-05 (inactive).
Consider `Cc1ccc(NC(=O)CC2Nc3ccccc3NC2=O)cc1Cl` (centres undefined), for which, in experiment [1], the cell count came out at 357. Further, the inhibition in experiment [1] is 1.4% (inactive); in experiment [3], -45.4% (inactive); in experiment [7], -4.9% (inactive); in experiment [8], -16.9% (inactive). The inhibition of aggregation in experiment [2] was 14.7% (inactive). The nuclei count amounted to 84.3% in experiment [2] and 99.7% in experiment [3]. For the same molecule, the fluorescence slope was -0.545 (inactive) in experiment [4] and 0.00597 (inactive) in experiment [6]. For the same molecule, the NADPH fluorescence slope in experiment [5] was -1.9e-05 (inactive).
Regarding `O=C(CSC1=NCCS1)NCc1ccco1`, in experiment [1], the cell count amounted to 294. Further, the inhibition in experiment [1] is 0.2% (inactive); in experiment [3], -109% (inactive); in experiment [7], -13.7% (inactive); in experiment [8], -22.5% (inactive). Also, in experiment [2], the inhibition of aggregation is 16.5% (inactive). The nuclei count in experiment [2] turned out to be 87.2%; in experiment [3] it was 108%. The fluorescence slope in experiment [4] is -0.268 (inactive); in experiment [6], 0.00551 (inactive). The NADPH fluorescence slope in experiment [5] was 1.6e-06 (inactive).
Take `CCCC(=O)N1CCN(c2ccc(NC(=O)c3ccc(Br)o3)cc2)CC1`: the cell count in experiment [1] was 232. Further, the inhibition in experiment [1] is 0.6% (inactive); in experiment [3], -64.1% (inactive); in experiment [7], -9.3% (inactive); in experiment [8], -42.4% (inactive). Moreover, in experiment [2], the inhibition of aggregation was 7.1% (inactive). Also, the figures for the nuclei count in experiment [2] and in experiment [3] were 58.2% and 116%, respectively. Besides, the fluorescence slope was -0.457 (inactive) in experiment [4] and 0.00487 (inactive) in experiment [6]. The NADPH fluorescence slope in experiment [5] was 6.7e-06 (inactive).
For `CCOC(=O)c1ccc(N2C(=O)C3CC=CCC3C2=O)cc1` (centres undefined), the cell count in experiment [1] was found to be 640. The inhibition was -6.3% (inactive) in experiment [1], 40.6% (inactive) in experiment [3], 1.51% (inactive) in experiment [7] and -1.14% (inactive) in experiment [8]. Further, in experiment [2], the inhibition of aggregation was -0.1% (inactive). Moreover, the values for the nuclei count in experiment [2] and in experiment [3] were 104% and 101%, respectively. The values for the fluorescence slope in experiment [4] and in experiment [6] were -0.545 (inactive) and 0.00473 (inactive), respectively. Moreover, the NADPH fluorescence slope in experiment [5] was -1.8e-05 (inactive).
As to `Cc1[nH]c(=O)[nH]c(=O)c1S(=O)(=O)N1c2ccc(F)cc2CCC1C` (centres undefined), the cell count in experiment [1] came out at 307. Besides, the inhibition was -3.4% (inactive) in experiment [1], -175% (inactive) in experiment [3], 9.62% (inactive) in experiment [7] and 21.9% (inactive) in experiment [8]. Also, the inhibition of aggregation in experiment [2] is -5% (inactive). The figures for the nuclei count in experiment [2] and in experiment [3] were 112% and 96.2%, respectively. In addition, the fluorescence slope in experiment [4] is -0.461 (inactive); in experiment [6] it was 0.00639 (inactive). Besides, the NADPH fluorescence slope in experiment [5] was -3.2e-05 (inactive).
Take `N#Cc1nc(COc2ccccc2)oc1NCCN1CCOCC1`: the cell count in experiment [1] stood at 778. Further, the inhibition was 1.6% (inactive) in experiment [1], -14.1% (inactive) in experiment [3], 2.21% (inactive) in experiment [7] and 2.82% (inactive) in experiment [8]. Besides, the inhibition of aggregation in experiment [2] is -34.9% (inactive). Besides, the nuclei count was found to be 96.4% in experiment [2] and 102% in experiment [3]. For the same molecule, the fluorescence slope in experiment [4] was -0.569 (inactive); in experiment [6], 0.00627 (inactive). In addition, the NADPH fluorescence slope in experiment [5] was 2.2e-05 (inactive).
With `CCCCc1cc(=O)oc2c(CN3CCCC3)c(O)c(Cl)cc12`, the cell count in experiment [1] stood at 531. In addition, the inhibition in experiment [1] is -12.6% (inactive); in experiment [3], 26.1% (inactive); in experiment [7] it was 20% (inactive); in experiment [8], 19.7% (inactive). Moreover, the inhibition of aggregation in experiment [2] is -16.7% (inactive). The figures for the nuclei count in experiment [2] and in experiment [3] were 46.6% and 89.4%, respectively. The fluorescence slope in experiment [4] was -0.00586 (active); in experiment [6] it was 0.00532 (inactive). Besides, in experiment [5], the NADPH fluorescence slope was 0 (inactive).
Take `CCOC(=O)c1ccc(NC(=O)CCNc2c(N3CCCC3)c(=O)c2=O)cc1`: the cell count in experiment [1] is 266. The inhibition in experiment [1] is 0% (inactive); in experiment [3], -20.2% (inactive); in experiment [7] it was 4.44% (inactive); in experiment [8], 10.6% (inactive). Besides, the inhibition of aggregation in experiment [2] is 26.6% (inactive). Further, the nuclei count in experiment [2] turned out to be 70.7%; in experiment [3] it was 117%. Moreover, the values for the fluorescence slope in experiment [4] and in experiment [6] were -0.609 (inactive) and 0.00478 (inactive), respectively. Further, the NADPH fluorescence slope in experiment [5] was 5.7e-06 (inactive).
As to `COC(=O)c1[nH]c2cc(OC)ccc2c1NC(=O)CCN1CCCCC1`, the cell count in experiment [1] came out at 290. Also, the inhibition in experiment [1] is 10.8% (inactive); in experiment [3], -82.1% (inactive); in experiment [7], -3.43% (inactive); in experiment [8], 3.78% (inactive). In addition, the inhibition of aggregation in experiment [2] is -12.7% (inactive). Besides, the values for the nuclei count in experiment [2] and in experiment [3] were 70.3% and 164%, respectively. For the same molecule, the values for the fluorescence slope in experiment [4] and in experiment [6] were -0.55 (inactive) and 0.0032 (inactive), respectively. Further, the NADPH fluorescence slope in experiment [5] was -5.4e-05 (inactive).
`Cc1sc2c(c1C)CN(C1CC(C)(C)NC(C)(C)C1)CN2C(=O)c1ccco1`: the cell count in experiment [1] was 307. The inhibition in experiment [1] was 10.6% (inactive); in experiment [3], -5% (inactive); in experiment [7], -1.32% (inactive); in experiment [8] it was -7.67% (inactive). Moreover, the inhibition of aggregation in experiment [2] was 2% (inactive). The nuclei count in experiment [2] came to 91.5%; in experiment [3], 105%. For the same molecule, the fluorescence slope in experiment [4] is -0.377 (inactive); in experiment [6] it was 0.00444 (inactive). In experiment [5], the NADPH fluorescence slope is -2.6e-05 (inactive).
On to `Cc1cc(C)n(CCCNC(=O)c2ccc3c(c2)NC(=O)CS3)n1`, for which, in experiment [1], the cell count worked out at 722. The inhibition in experiment [1] is -0.6% (inactive); in experiment [3], 10.7% (inactive); in experiment [7], 14.3% (inactive); in experiment [8], 28.3% (inactive). In addition, the inhibition of aggregation in experiment [2] was -34.8% (inactive). The nuclei count in experiment [2] amounted to 87.8%; in experiment [3], 106%. Besides, the results for the fluorescence slope in experiment [4] and in experiment [6] were -0.416 (inactive) and 0.00708 (inactive), respectively. For the same molecule, the NADPH fluorescence slope in experiment [5] is -1.2e-05 (inactive).
`O=C(OCC(=O)N1CCCC1)c1cncc(Br)c1`: the cell count in experiment [1] came out at 682. The inhibition in experiment [1] is 16.5% (inactive); in experiment [3], 35.3% (inactive); in experiment [7] it was 11.4% (inactive); in experiment [8], 0.097% (inactive). In addition, the inhibition of aggregation in experiment [2] was 23.5% (inactive). Moreover, the nuclei count in experiment [2] was found to be 83%; in experiment [3], 102%. The fluorescence slope in experiment [4] was -0.207 (inactive); in experiment [6], 0.00528 (inactive). Further, the NADPH fluorescence slope in experiment [5] was -2.4e-05 (inactive).
In the case of `COc1ccccc1C1C(C(C)=O)=C(O)C(=O)N1CCc1ccccc1` (centres undefined), the cell count in experiment [1] amounted to 373. The inhibition in experiment [1] was 9.5% (inactive); in experiment [3], -33.5% (inactive); in experiment [7], 10.7% (inactive); in experiment [8], 18.1% (inactive). Also, the inhibition of aggregation in experiment [2] was -6.3% (inactive). In addition, the nuclei count is 105% in experiment [2] and 103% in experiment [3]. For the same molecule, the fluorescence slope in experiment [4] was -0.549 (inactive); in experiment [6] it was 0.00483 (inactive). For the same molecule, the NADPH fluorescence slope in experiment [5] was -3.7e-05 (inactive).

For the origin of these results see PubChem BioAssay.
